From PubChem BioAssay
An excerpt weighted towards active compounds, which were near 4.2% of everything screened.
GAA850 FXN act: FXN promoter activators, primary screen, cell-based, luciferase luminescence, HEK293 lucGAA850. HEK293 lucGAA850 FXN promoter luciferase reporter, 24 h; percent of 10 µM SAHA response. activation, % at 6 µM. actives 0.56% (n = 360,000). AID 540364, 2011;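 active = activation above the average of all compounds screened plus 3 SD, cutoff fixed separately per campaign, cut at about 7.5% in these data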;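 also: 0% = DMSO wells and 100% = 10 µM SAHA wells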
AHR act: AHR activators, primary screen, cell-based, luminescence, luciferase reporter, human; Aryl hydrocarbon receptor (Homo sapiens), P35869; AHR-responsive luciferase reporter cells; activation, % at 5 µM; actives 2.5% (n = 320,000); in the data active = activation above about 47%;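 also: 0% = vehicle wells and 100% = reference agonist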
PfM18AAP inh: PfM18AAP inhibitors, malaria aminopeptidase, primary screen, biochemical, QFRET, recombinant enzyme | inhibition, % at 7.35 µM | H-Glu-NHMec fluorogenic cleavage | actives 1.2% (n = 290,000) | M18 aspartyl aminopeptidase (Plasmodium falciparum 3D7) | AID 1822, 2009;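 active = inhibition above the campaign mean inhibition over all tested compounds plus 3 SD, cut at about 28% in these data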;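 also: 0% = plate median of test compound wells and 100% = 2 mM ZnCl2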
HDAC3 inhib: HDAC3 deacetylase inhibitors, primary screen, biochemical, fluorescence, cell-free homogeneous; recombinant HDAC3, fluorogenic peptide/trypsin coupled; actives 0.15% (n = 320,000); inhibition, % at 8.3 µM; in the data active = inhibition above about 26%, passing the limit was not always enough
Fh CTSL1 inh: Fasciola hepatica cathepsin L1 inhibitors, primary screen, counter-screen for PFM18AAP inhibitor project, biochemical, QFRET, fluorogenic peptide substrate. actives 0.49% (n = 300,000). recombinant F. hepatica cathepsin L1, Z-Leu-Arg-MCA fluorescence. inhibition, % at 5.96 µM;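 active = inhibition above the mean of all tested compounds plus 3 SD, set per screening campaign, cut at about 17% in these data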;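 also: 0% = plate median of test compound wells and 100% = 1 µM Z-Phe-Ala-diazomethylketone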
SENP1 inh: human SENP1 catalytic domain inhibitors, primary screen, biochemical, FRET, uHTS; AID 624204, 2012; actives 0.21% (n = 360,000); Sentrin-specific protease 1 (Homo sapiens), Q9P0U3; recombinant SENP1 catalytic domain, CyPet-SUMO1-YPet FRET cleavage; inhibition, % at 10 µM;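 active = inhibition at least 30% at 10 µM, raw YFP signal under a set limit, fluorescence ratio 0.5 to 1.5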;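 also: 0% = enzyme with DMSO and 100% = no enzyme wells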
Target sequence (Q9P0U3 419-644 limits assumed): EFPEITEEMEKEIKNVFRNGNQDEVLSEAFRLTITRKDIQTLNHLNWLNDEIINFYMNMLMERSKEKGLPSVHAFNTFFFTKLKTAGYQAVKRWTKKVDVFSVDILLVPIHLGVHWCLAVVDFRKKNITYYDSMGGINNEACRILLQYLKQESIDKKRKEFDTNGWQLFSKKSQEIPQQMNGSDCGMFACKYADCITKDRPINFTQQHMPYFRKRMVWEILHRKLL
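System: Recombinant human SENP1 catalytic domain, His6-tagged | Incubation: Enzyme reaction for 50 min at room temperature, dark | Medium: Tris pH 8 with BME, BSA, NP40 and catalase | Also added: 25 nM SUMO1 FRET substrate | Compound: 10 µM single point, 0.5% DMSO | Measured by: FRET fluorescence in CFP and YFP emission channels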
* hit, by the source's call.

`C[C@H]1c2cccc(O)c2C(O)=C2C(=O)[C@]3(O)C(O)=C(C(N)=O)C(=O)[C@@H](N(C)C)[C@@H]3[C@@H](O)[C@@H]21` gave GAA850 FXN act 19*, AHR act 4, HDAC3 inhib 8, Fh CTSL1 inh -4 and SENP1 inh 8.
`Cc1ccc(C)c(N(C)C(=O)CCS(=O)(=O)c2cccc3nonc23)c1` gave GAA850 FXN act 3, AHR act 4, PfM18AAP inh -6, HDAC3 inhib 1, Fh CTSL1 inh 1 and SENP1 inh 1.
`Cn1c(=O)c2c(-c3ccccc3)n(-n3cnnc3)cc2n(C)c1=O` gave GAA850 FXN act 3, AHR act -2, PfM18AAP inh 7, HDAC3 inhib -1, Fh CTSL1 inh 25* and SENP1 inh 8.
Screening COCCSc1nc2c(c(=O)[nH]c(=O)n2C)n1CCCc1ccccc1 returned GAA850 FXN act 4, AHR act 10, PfM18AAP inh 23, HDAC3 inhib -1, Fh CTSL1 inh 3 and SENP1 inh 1.
O=C(Nc1ccc2c(c1)OCO2)c1ccc2nc[nH]c2c1 was read as GAA850 FXN act 2, AHR act 62*, PfM18AAP inh 7, HDAC3 inhib 1, Fh CTSL1 inh -3 and SENP1 inh -2.
For COc1ccc(-c2cc(C(F)(F)F)nc(N)n2)cc1 the results were GAA850 FXN act 6, AHR act 1, PfM18AAP inh 6, HDAC3 inhib -7, Fh CTSL1 inh -3 and SENP1 inh 1.
For Cn1cccc1C1C=C(c2ccc(C(C)(C)C)cc2)Nc2ncnn21 (stereo unspecified) the results were GAA850 FXN act 2, AHR act 67*, HDAC3 inhib 0, Fh CTSL1 inh -6 and SENP1 inh 14.
Screening O=[N+]([O-])c1ccc2nc(SCc3cn4ccccc4n3)[nH]c2c1 returned GAA850 FXN act 3, AHR act 31, PfM18AAP inh 5, HDAC3 inhib 9, Fh CTSL1 inh -6 and SENP1 inh 4.
Screening Cn1c(-c2ncc(F)cc2F)cc2onc(-c3c(F)cccc3Cl)c2c1=O returned GAA850 FXN act 2, AHR act 50*, HDAC3 inhib 1 and SENP1 inh 1.
C=CC[C@@H](CC(=O)N[C@@H](CO)Cc1ccccc1)C(=O)N[C@H](COC(=O)[C@@H](CC=C)CC(=O)OC(C)(C)C)Cc1c[nH]c2ccccc12 was read as GAA850 FXN act -5, AHR act 0, HDAC3 inhib 37* and SENP1 inh 0.
Cc1ccc(NS(=O)(=O)c2ccc3c(c2)n(C)c(=O)n3C)cc1C was read as GAA850 FXN act 1, AHR act 5, PfM18AAP inh 6, HDAC3 inhib 1, Fh CTSL1 inh 18* and SENP1 inh -4.
Screening COc1ccc(C(=O)Nc2nc3ccccc3[nH]2)cc1 returned GAA850 FXN act -7, AHR act 50*, PfM18AAP inh 2, HDAC3 inhib 1, Fh CTSL1 inh 3 and SENP1 inh -1.
Cc1nc(NC(=O)c2ccccc2)sc1-c1csc(Nc2ccc(Cl)cc2)n1 was read as AHR act 59*, PfM18AAP inh 2, HDAC3 inhib 9 and Fh CTSL1 inh 5.
COc1ccc(C(=O)NCC(=O)N/N=C/c2ccc(C)o2)cc1OC was read as GAA850 FXN act 0, AHR act 16, PfM18AAP inh 4, HDAC3 inhib 56*, Fh CTSL1 inh -2 and SENP1 inh 0.
CCCc1cc(=O)[nH]c(SCC(=O)N2c3ccccc3NC(=O)C2(C)C)n1 was read as GAA850 FXN act 1, AHR act 2, HDAC3 inhib 1 and SENP1 inh -1.
COc1ccc(OC)c(Nc2nc(-c3c(C)nc4ncccn34)cs2)c1 was read as GAA850 FXN act 5, AHR act 22, PfM18AAP inh 9, HDAC3 inhib 5, Fh CTSL1 inh 6 and SENP1 inh 6.
Screening O=C(NCc1ccccn1)c1cc2n(n1)C(C(F)(F)F)CC(c1ccco1)N2 (stereo unspecified) returned GAA850 FXN act 0, AHR act 9, PfM18AAP inh 31*, HDAC3 inhib -5, Fh CTSL1 inh -5 and SENP1 inh -9.
